UBC13 polyUb: UBC13 polyubiquitin chain formation inhibitors, primary screen, biochemical, TR-FRET, uHTS. Ubiquitin-conjugating enzyme E2 N (Homo sapiens), P61088. inhibition, % at 20 µM. 0.47% of 330,000 active. AID 485273, 2010; in the data active = inhibition above about 45%, passing the limit was not always enough
MEKK3 PB1 HTS: modulators of MEKK3-MEK5 PB1 binding, primary screen, biochemical, wildtype MEKK3, multiplex bead flow cytometry, Alexa488-MEK5; Mitogen-activated protein kinase kinase kinase 3 (Homo sapiens), Q99759; bead-based flow cytometry, Alexa488-MEK5 binding to MEKK3; actives lie on both sides; 0 = blocked by unlabeled MEK5, 100 = vehicle; binding response (% of control), % at 10 µM; 1.4% of 290,000 active;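 active = binding response more than 3 SD above or below the average of its plate-row segment, actives on both sides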;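 also: Alexa488 bead fluorescence after subtracting the streptavidin-only scavenger bead signal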
PREPL inhibitor: PREPL enzyme inhibitors, primary screen, biochemical, fluorescence polarization. 0.68% of 320,000 active. Prolyl endopeptidase-like (Homo sapiens), Q4J6C6. inhibition, % at 5.96 µM. recombinant PREPL, fluorescence polarization activity-based probe; in the data active = inhibition above about 43%;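 also: 0% = enzyme with DMSO and 100% = wells lacking enzyme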
MEKK2wt PB1 HTS: modulators of MEK5 binding to wildtype MEKK2, primary screen, biochemical, multiplex bead flow cytometry, Alexa488-MEK5; Mitogen-activated protein kinase kinase kinase 2 (Homo sapiens), Q9Y2U5; binding response (% of control), % at 10 µM; AID 1531, 2009; 1.1% of 290,000 active; Alexa488-MEK5 binding to MEKK2 WT; actives lie on both sides; in the data active = binding response below about 67% or above about 130%
Apaf-1 inh: inhibitors of human Apaf-1 apoptosome, primary screen, biochemical, DEVD-Rh110 fluorescence, uHTS. Apoptotic protease-activating factor 1 (Homo sapiens), O14727. inhibition, % at 20 µM. reconstituted apoptosome caspase-3 activity. 0.71% of 330,000 active; active = inhibition of at least 40% at 20 µM;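 also: plate controls were DMSO wells for no effect and DEVD-CHO caspase inhibitor wells for full effect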
Target sequence (O14727 whole entry, looked up): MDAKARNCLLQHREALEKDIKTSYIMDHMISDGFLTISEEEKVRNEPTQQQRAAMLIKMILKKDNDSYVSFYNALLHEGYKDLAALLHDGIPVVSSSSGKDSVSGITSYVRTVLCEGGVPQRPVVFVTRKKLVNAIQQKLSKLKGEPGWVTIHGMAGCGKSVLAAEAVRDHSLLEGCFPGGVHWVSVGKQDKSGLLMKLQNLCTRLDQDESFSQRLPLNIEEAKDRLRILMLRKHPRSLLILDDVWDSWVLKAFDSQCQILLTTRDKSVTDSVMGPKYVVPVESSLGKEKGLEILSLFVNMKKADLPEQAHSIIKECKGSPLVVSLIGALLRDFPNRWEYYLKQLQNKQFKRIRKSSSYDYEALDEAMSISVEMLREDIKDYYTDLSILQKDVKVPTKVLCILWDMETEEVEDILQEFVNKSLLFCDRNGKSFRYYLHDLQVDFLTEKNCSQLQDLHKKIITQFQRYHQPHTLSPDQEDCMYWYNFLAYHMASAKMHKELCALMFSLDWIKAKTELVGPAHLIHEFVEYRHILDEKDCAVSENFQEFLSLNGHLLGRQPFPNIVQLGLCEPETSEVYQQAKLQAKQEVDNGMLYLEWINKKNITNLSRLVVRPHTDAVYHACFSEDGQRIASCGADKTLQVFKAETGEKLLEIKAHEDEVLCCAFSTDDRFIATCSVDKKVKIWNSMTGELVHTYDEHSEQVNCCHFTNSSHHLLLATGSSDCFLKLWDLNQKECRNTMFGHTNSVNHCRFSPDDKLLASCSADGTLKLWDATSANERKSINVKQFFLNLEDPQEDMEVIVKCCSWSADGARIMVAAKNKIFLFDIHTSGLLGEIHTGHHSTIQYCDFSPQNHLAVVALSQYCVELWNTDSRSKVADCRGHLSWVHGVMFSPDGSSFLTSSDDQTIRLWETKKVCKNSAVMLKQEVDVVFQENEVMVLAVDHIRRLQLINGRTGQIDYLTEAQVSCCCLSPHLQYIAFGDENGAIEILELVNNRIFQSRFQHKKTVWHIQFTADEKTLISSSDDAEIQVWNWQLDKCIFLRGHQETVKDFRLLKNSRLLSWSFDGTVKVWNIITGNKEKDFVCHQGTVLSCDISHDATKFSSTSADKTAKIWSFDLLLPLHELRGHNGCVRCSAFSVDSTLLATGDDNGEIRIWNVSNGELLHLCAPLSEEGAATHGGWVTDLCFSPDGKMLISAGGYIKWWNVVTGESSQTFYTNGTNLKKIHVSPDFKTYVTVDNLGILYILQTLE
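System – cell-free apoptosome with Apaf-1, procaspase-3 and caspase-9 · Buffer or medium – pH 7.5 Hepes buffer with CHAPS, BSA, DTT · Also added – cytochrome c with DEVD-Rh110 · Times – 30 min compound preincubation, 50 min activation, room temperature · Technique – Rh110 fluorescence intensity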
MEKK2 mut-MEK5: MEK5 binding signal on mutant MEKK2 PB1, primary screen, biochemical, multiplex bead flow cytometry, Alexa488-MEK5; 0.35% of 290,000 active; Alexa488-MEK5 binding to MEKK2 mutant; percent response, % at 10 µM; in the data active = percent response above about 24%, passing the limit was not always enough
MEKK2wt confirm: modulators of MEK5 binding to wildtype MEKK2, confirmation, biochemical, single concentration, multiplex bead flow cytometry. Alexa488-MEK5 binding to MEKK2 WT; actives lie on both sides. shares compounds with MEKK3 PB1 HTS. binding response (% of control), % at 10 µM. 2.4% of 5,900 active; in the data active = binding response below about 16% or above about 210%; inactive = in between
MEKK2mut-MEK5: mutant MEKK2 PB1-MEK5 binding signal retest – biochemical, single concentration, multiplex bead flow cytometry, confirmation; shares compounds with MEKK3 PB1 HTS; Alexa488-MEK5 binding to MEKK2 mutant; percent response, % at 10 µM; 2% of 5,900 active; in the data active = percent response mostly above about 71%, no sharp cut-off; inactive = mostly below about 38%;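 also: higher means compound restores mutant binding toward wildtype level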
MEKK3-MEK5 inh: MEKK3 wild-type PB1 binding to MEK5, inhibitors, confirmation, biochemical, bead multiplex flow cytometry, single concentration, wildtype. Alexa488-MEK5 binding to MEKK3; active compounds read low. 1.8% of 5,900 active. binding response (% of control), % at 10 µM. shares compounds with MEKK3 PB1 HTS;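 active = binding response below 72% of control, or above a set upper limit, though filed actives all read lower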;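 also: 100% = DMSO only wells and 0% = binding blocked by excess unlabeled MEK5; lower values mean stronger disruption of MEK5 binding to MEKK3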
The depositor's hits bear a star; / = not tested or not shown; [ ] = another dose, or the depositor's remark. Sampled rows, rich in hits. Any-hit rate of the full collection: about 3.1%.

SMILES	UBC13 polyUb	MEKK3 PB1 HTS	PREPL inhibitor	MEKK2wt PB1 HTS	Apaf-1 inh	MEKK2 mut-MEK5	MEKK2wt confirm	MEKK2mut-MEK5	MEKK3-MEK5 inh
O=S1(=O)CC(O)C(NCc2cccnc2)C1 (centres undefined)	-3	82*[inhibitor]	5	89	-15	-11	100	-2	103
O=C1OCCN1C(=O)[C@H]1[C@H](c2ccc(F)cc2)C(c2cccc(Cl)c2)=NN1c1ccccc1	/	/	/	/	28	/	/	/	/
COc1cccc(NC(=O)CCS(=O)(=O)c2ccc(Br)cc2)c1	2	100	6	104	8	0	/	/	/
CC(Cc1c[nH]c2ccccc12)NC(N)=O (centres undefined)	-1	129*	10	111	4	0	107	13	111
Cc1cccn2cc(CCNC(=O)c3cccs3)nc12	17	97	-8	98	-18	-4	/	/	/
Cc1nn(CC2CC2)c(=O)n1-c1ccc(F)cc1	-17	129*	10	115	-10	3	100	0	100
C[C@@H]1CC=C[C@H]2[C@H]1C(=O)N(Cc1ccccc1)[C@H]2c1ccc(F)c(-c2ccc(N(C)C)cc2)c1	2	66*[inhibitor]	8	54*[inhibitor]	18	2	100	-12	98
COc1cc(OC)c2c(-c3ccccc3)cc(=O)oc2c1C(CC(=O)N1CCOCC1)c1ccc2c(c1)OCO2 (centres undefined)	3	127	-9	144*	18	3	106	0	100
Cc1cc(C)n2nc(Nc3ccccc3)cc2n1	13	81*[inhibitor]	5	80	-9	-7	94	-2	100
O=C(NC1CCCCC1)C1CCCN(S(=O)(=O)c2cccc3cccnc23)C1 (centres undefined)	-14	129*	17	115	8	27	106	6	104
CC1CC(=O)Nc2ccccc2N1C(=O)CN1C(=O)C(=O)N(C)C1=O (centres undefined)	-21	/	8	/	8	/	/	/	/
O=C1NC[C@@H](c2ccccc2)OC(=O)[C@@H](Cc2ccc(F)cc2)C/C=C\C[C@@H]1CC(=O)N(CCO)Cc1ccccc1	8	/	32	/	32	/	/	/	/
CC(C)(C)c1cc(C(=O)O)nn1-c1ccccc1	1	2.0*[inhibitor]	4	3.0*[inhibitor]	13	-26	97	-4	96
COC(=O)C(Cc1ccccc1)NC(=O)C12CC3CC(CC(C3)C1)C2 (centres undefined)	8	134*	-1	106	5	0	105	7	104
C#CCOCCOCCOCCNc1nc(N2CCN(C(=O)[C@H]([C@@H](C)CC)n3cc(CCCN=C(N)N)nn3)CC2)nc(N2CCN(C(=O)[C@H]([C@@H](C)CC)n3cc(CCCN=C(N)N)nn3)CC2)n1	25	110	/	164*	33	18	175	40	102
Cc1[nH]n(-c2cccc3ccccc23)c(=O)c1/C=N/NC(=O)c1cccc([N+](=O)[O-])c1	-30	61*[inhibitor]	6	91	16	-1	97	-5	100
O=C(c1ccco1)N1CCN(CC(O)Cn2c3ccccc3c3ccccc32)CC1 (centres undefined)	6	129*	4	115	11	8	106	4	96
O=C(Nc1nc(-c2ccccc2)c(-c2ccccc2)s1)c1ccc(S(=O)(=O)N2CCCC2)cc1	17	/	5	/	12	/	/	/	/
COc1ccc(C(CNC(=O)c2oc3ccc(C)cc3c2C)N2CCCCC2)cc1 (centres undefined)	11	105	12	125	17	9	/	/	/
O=C(Cc1ccc2c(c1)CCCC2)Nc1ccccc1Br	2	43*[inhibitor]	4	58	12	-25	108	6	106
Oc1[nH]c2ccccc2c1N=Nc1ncnc2c1oc1ccccc12	-1	96	2	91	13	-5	/	/	/
Cc1ccccc1OC(C)C(=O)Nc1cccnc1 (centres undefined)	1	103	1	106	7	7	/	/	/
COC(=O)c1c(NC(=O)CN(c2ccccc2)S(C)(=O)=O)sc2c1CCCC2	18	161*	0	108	18	2	98	-6	100
CC(Oc1ccccc1)C(=O)N=C1SC2CS(=O)(=O)CC2N1c1ccccc1 (centres undefined)	-3	105	9	104	4	3	/	/	/
Cc1cc(C)c(C#N)c(N2CCN(c3ccccc3)CC2)n1	13	105	10	103	19	1	/	/	/
SMILES	UBC13 polyUb	MEKK3 PB1 HTS	PREPL inhibitor	MEKK2wt PB1 HTS	Apaf-1 inh	MEKK2 mut-MEK5	MEKK2wt confirm	MEKK2mut-MEK5	MEKK3-MEK5 inh
CCCn1c(=N)n(CC(O)COc2ccc(C)cc2)c2ccccc21 (centres undefined)	8	95	16	95	7	-8	/	/	/
COc1ccc(CN(CC(=O)NCc2ccc(F)cc2)C(=O)c2ccco2)cc1	-4	103	5	101	0	0	/	/	/
CC(NC(=O)c1cccc(N(C)C)c1)c1ccc(-n2ccnc2)cc1 (centres undefined)	-1	102	8	101	-5	-4	/	/	/
COc1ccc2cc3cc(C(=O)NC(C)C)oc3nc2c1	-8	124*	-5	117	-2	5	101	0	103
CCN1CCN(C(=O)c2cc(COc3ccc(F)cc3F)on2)[C@@H](C)C1=O	-4	101	9	96	0	-9	/	/	/
O=C1Nc2ccc([N+](=O)[O-])cc2OC1CCN1CCCC1 (centres undefined)	-5	141*	-2	114	-12	5	101	1	101
N#CCCN(C(=O)COC(=O)c1cc(=O)[nH]c2ccccc12)c1ccccc1	-6	/	11	/	2	/	/	/	/
O=C(NCCCN1CCN(c2cccc(Cl)c2)CC1)c1cccc(N2CCCC2=O)c1	3	109	21	125	10	27*	113	20	107
O=C(COc1ccc([N+](=O)[O-])cc1)NCC(c1cccs1)N1CCOCC1 (centres undefined)	3	/	10	/	-5	/	/	/	/
COc1ccc(Cl)cc1NC(=O)NCCN1CCCCC1	-15	103	16	106	0	3	/	/	/
CC1c2ccccc2N(NC(=O)Cc2ccccc2)C1C (centres undefined)	3	135*	6	131	-16	28	101	1	102
COc1cc(C(C)=O)ccc1OCCCN1CCC(Cc2ccccc2)CC1	8	106	-6	115	-7	4	/	/	/
